Assay results reported in ChEMBL document CHEMBL1806495, “Phenylpropenamide derivatives: anti-hepatitis B virus activity of the Z isomer, SAR and the search for novel analogs” (Bioorg Med Chem Lett, 2011).
Active and inactive are the calls of the source. No cut-off for these calls is given here.

Columns and labels:
[1] = Cytotoxicity against human HepAD38 cells; format: cell-based
Procedure, shortened: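 Viability of Hep AD38 cells measured within the same cellular assay. The value is reported as CC90, the drug concentration that reduces cell viability by 90%.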

[2] = tested on: Hepatitis B virus; assay: Antiviral activity against HBV infected in human HepAD38 cells assessed as inhibition of viral DNA synthesis after 3 days; format: functional; conditions: HePAD38, 72 h
Procedure, shortened: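 Anti-HBV readout in the Hep AD38 cellular assay: the value is reported as EC90, the compound concentration that inhibits viral DNA synthesis by 90%.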

[3] = tested on: Hepatitis B virus; assay: Antiviral activity against HBV infected in human HepAD38 cells assessed as inhibition of viral DNA synthesis up to 100 uM after 3 days; format: functional, organism-based

SMILES | CC90 [1] | EC90 [2] | inhibition [3]
Cc1ccc(/C(Cl)=C(/NC(=O)c2ccccc2)C(=O)N2CCCCC2)cc1 | > 10 µM | > 10 µM | 
O=C(N/C(C(=O)N1CCCCC1)=C(\Cl)c1cccc2c1OCO2)c1ccc([N+](=O)[O-])cc1 | > 10 µM | 4.66 µM | 
O=C(N/C(C(=O)N1CCCCC1)=C(\Cl)c1ccccc1)c1ccccc1 | > 10 µM | 5.51 µM | 
CC1CCCN(C(=O)/C(NC(=O)c2ccccc2)=C(/Cl)c2ccccc2)C1 (stereo unspecified) | > 10 µM | 6.43 µM | 
CS(=O)(=O)c1ccc(C(=O)N/C(C(=O)N2CCCCC2)=C(\Cl)c2ccccc2)cc1 | > 10 µM | > 10 µM | 
O=C(N/C(C(=O)N1CCCCC1)=C(\Cl)c1ccccc1)c1ccc(Cl)cc1 | > 10 µM | 1.25 µM | 
O=C(N/C(C(=O)N1CCCCC1)=C(\Cl)c1ccc(Cl)cc1)c1ccccc1 | > 10 µM | > 10 µM | 
O=C(N/C(C(=O)N1CCCCC1)=C(\Cl)c1ccccc1)c1ccc([N+](=O)[O-])cc1Br | > 10 µM | 4.06 µM | 
O=C(N/C(C(=O)N1CCCCC1)=C(\Cl)c1ccccc1)c1ccc(F)cc1 | > 10 µM | 2.17 µM | 
COc1ccccc1/C(Cl)=C(/NC(=O)c1ccccc1)C(=O)N1CCOCC1 | > 10 µM | 4.72 µM | 
O=C(C1C(c2ccccc2)CCN1C(=O)c1ccc(Br)cc1)N1CCCCC1 (stereo unspecified) | > 10 µM | > 10 µM | 
COc1ccccc1/C(Br)=C(/NC(=O)c1ccccc1)C(=O)N1CCOCC1 | > 10 µM | 2.78 µM | 
O=C(c1c(-c2ccccc2)ccn1C(=O)c1ccc(Br)cc1)N1CCCCC1 | > 10 µM | > 10 µM | 
O=C(N/C(C(=O)N1CCCCC1)=C(\Cl)c1ccccc1)c1ccc(Br)cc1 | > 10 µM | 6.04 µM | 
COc1ccccc1/C(Cl)=C(/NC(=O)c1ccccc1)C(=O)N1CCCCC1 | > 10 µM | 1.71 µM | 
COc1ccccc1/C(Cl)=C(/NC(=O)c1ccc([N+](=O)[O-])cc1)C(=O)N1CCCCC1 | > 10 µM | 0.56 µM | 
O=C(C1=C(c2ccccc2)CCN1C(=O)c1ccccc1)N1CCCCC1 | > 10 µM | > 10 µM | 
O=C(N/C(C(=O)N1CCCC(F)(F)C1)=C(\Cl)c1ccccc1)c1ccccc1 | > 10 µM | > 10 µM | 
COc1ccccc1/C(Br)=C(/NC(=O)c1ccc([N+](=O)[O-])cc1)C(=O)N1CCCC1 | > 10 µM | 0.39 µM | 
COc1cc([N+](=O)[O-])ccc1C(=O)N/C(C(=O)N1CCCCC1)=C(\Cl)c1ccccc1 | > 10 µM | > 10 µM | 
C/C(=C(/NC(=O)c1ccc(Br)cc1)C(=O)N1CCCCC1)c1ccccc1 | > 10 µM | 3.92 µM | 

SMILES | CC90 [1] | EC90 [2] | inhibition [3]
Cc1ccc(C(=O)N/C(C(=O)N2CCCCC2)=C(\Cl)c2ccccc2)cc1 | > 10 µM | 2.9 µM | 
O=C(N/C(C(=O)N1CCCCC1)=C(\Br)c1cccc2c1OCO2)c1ccc([N+](=O)[O-])cc1 | > 10 µM | 1.25 µM | 
O=C(N/C(C(=O)N1CCCCC1)=C(\Cl)c1cccc2c1OCO2)c1ccccc1 | > 10 µM | 9.9 µM | 
O=C(C1=C(c2ccccc2)CCN1C(=O)c1ccc(Br)cc1)N1CCCCC1 | > 10 µM | > 10 µM | 
O=C(N/C(C(=O)N1CCCCC1)=C(\Cl)c1ccccc1F)c1ccccc1 | > 10 µM | 1.81 µM | 
Cc1ccccc1/C(Cl)=C(/NC(=O)c1ccccc1)C(=O)N1CCCCC1 | > 10 µM | 1.8 µM | 
COc1ccccc1C1=C(C(=O)N2CCCCC2)N(C(=O)c2ccccc2)CC1 | > 10 µM | > 10 µM | 
O=C(N/C(C(=O)N1CCCCC1)=C(\Br)c1ccccc1)c1ccc(Cl)cc1 | > 10 µM | 0.91 µM | 
O=C(N/C(C(=O)N1CCCCC1)=C(\Cl)c1ccccc1)c1ccc([N+](=O)[O-])cc1C(F)(F)F | > 10 µM | > 10 µM | 
O=C(N/C(C(=O)N1CCCCC1)=C(/Cl)c1ccccc1)c1ccccc1 |  |  | inactive
O=C(c1c(-c2ccccc2)ccn1C(=O)c1ccccc1)N1CCCCC1 | > 10 µM | > 10 µM | 
C/C(=C(/NC(=O)c1ccc(Cl)cc1)C(=O)N1CCCCC1)c1ccccc1 | > 10 µM | 1.92 µM | 
O=C(C1C(c2ccccc2)CCN1C(=O)c1ccccc1)N1CCCCC1 (stereo unspecified) | > 10 µM | > 10 µM | 
O=C(N/C(C(=O)N1CCCCC1)=C(\Cl)c1ccccc1)c1ccc([N+](=O)[O-])cc1 | > 10 µM | 1.67 µM | 
O=C(N/C(C(=O)N1CCOCC1)=C(\Cl)c1ccccc1)c1ccccc1 | > 10 µM | > 10 µM | 
CN1CCN(C(=O)/C(NC(=O)c2ccccc2)=C(/Cl)c2ccccc2)CC1 | > 10 µM | > 10 µM | 
COc1ccccc1/C(Cl)=C(/NC(=O)c1ccc([N+](=O)[O-])cc1)C(=O)N1CCCC1 | > 10 µM | 1.69 µM | 
O=C(N/C(C(=O)N1CCCCC1)=C(\Br)c1ccccc1)c1ccccc1 | > 10 µM | 5.9 µM | 
COc1ccc(C(=O)N/C(C(=O)N2CCCCC2)=C(\Cl)c2ccccc2)cc1 | > 10 µM | > 10 µM | 
O=C(N/C(C(=O)N1CCCCC1)=C(\Cl)c1ccccc1)c1ccc([N+](=O)[O-])cc1[N+](=O)[O-] | > 10 µM | > 10 µM | 
